Measured values taken from ChEMBL document CHEMBL1155660, “Hyalodendrosides A and B, antifungal triterpenoid glycosides from a lignicolous hyphomycete, Hyalodendron species” (2000).
Converted amounts (≈) assume the structure as drawn.

Assays:
Assay type in all cases: functional
Candida albicans [1] = test: Antifungal activity against Candida albicans MY1055 after 48 hrs in presence of 10% bovine serum albumin; conditions: MY1055, 48 h
How it was run: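 Microtiter broth dilution MIC in Synthetic Complete medium with 10% bovine serum albumin added. Log-phase inoculum set by A600 to an absorbance of 0.0014. Titration started at 256 µg/mL. Cells grown 48 h and endpoints read visually.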

Cryptococcus neoformans = test: Antifungal activity against Cryptococcus neoformans MY2062 after 48 hrs
How it was run: (§1)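 Broth microdilution MIC in microtiter format. Organisms grown in Synthetic Complete defined medium. Log-phase cells adjusted by A600 to an initial inoculum absorbance of 0.0014. […] Growth inhibition scored at 24 and 48 h, with visual endpoints.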

Candida albicans [2] = test: Antifungal activity against Candida albicans MY1055 after 48 hrs; conditions: MY1055, 48 h; how it was run: as §1
Aspergillus fumigatus = test: Antifungal activity against Aspergillus fumigatus MF5668 after 48 hrs; how it was run: as §1
Saccharomyces cerevisiae = test: Antifungal activity against Saccharomyces cerevisiae MY2214 after 48 hrs; how it was run: as §1

MIC (Candida albicans [1]) [µg/mL]	MIC (Cryptococcus neoformans) [µg/mL]	MIC (Candida albicans [2]) [µg/mL]	MIC (Aspergillus fumigatus) [µg/mL]	MIC (Saccharomyces cerevisiae) [µg/mL]	Structure (SMILES)
128	> 256	128 (≈ 181 µM)	> 256	128 (≈ 181 µM)	CC(=O)O[C@@H]1C[C@]2(CO)[C@H]3CCC4=C5C(=O)CC6[C@H](C)CO[C@@H](O)C56CC[C@@]4(C)[C@]3(C)CC[C@H]2C(C)(C)[C@H]1O[C@@H]1O[C@H](CO)[C@@H](O)[C@H](O)[C@H]1O (stereo not given in full) [HYALODENDROSIDE A]
128	4 (≈ 5.91 µM)	16 (≈ 23.6 µM)	64 (≈ 94.6 µM)	32 (≈ 47.3 µM)	CC(=O)O[C@@H]1C[C@]2(CO)[C@H]3CCC4=C5C(=O)C[C@@H](C(C)C)[C@@]5(C)CC[C@@]4(C)[C@]3(C)CC[C@H]2C(C)(C)[C@H]1O[C@@H]1O[C@H](CO)[C@@H](O)[C@H](O)[C@H]1O [HYALODENDROSIDE B]

Structure (SMILES)	MIC (Candida albicans [1]) [µg/mL]	MIC (Cryptococcus neoformans) [µg/mL]	MIC (Candida albicans [2]) [µg/mL]	MIC (Aspergillus fumigatus) [µg/mL]	MIC (Saccharomyces cerevisiae) [µg/mL]
C[C@@H]1[C@H](O)[C@@H](C)/C=C/C=C/C=C/C=C/C=C/C=C/C=C/[C@H](O[C@@H]2O[C@H](C)[C@@H](O)[C@H](N)[C@@H]2O)C[C@@H]2O[C@](O)(C[C@@H](O)C[C@@H](O)[C@H](O)CC[C@@H](O)C[C@@H](O)CC(=O)O[C@H]1C)C[C@H](O)[C@H]2C(=O)O [AMPHOTERICIN B]	0.25	0.25 (≈ 0.271 µM)	0.5 (≈ 0.541 µM)	1 (≈ 1.08 µM)	0.25 (≈ 0.271 µM)
